Measurements taken from article PMC11294631 (Nature Communications, 2024).
Like-named read-outs stand apart in the source and are kept apart here.

Tests used:
SNAP-mGluR3 [1] = biological target: T1, SNAP-mGluR3 (Rattus norvegicus, UniProt P31422); assay: GIRK current, whole-cell patch clamp; format: cell-based; conditions: GIRK1-F137S co-expressed
SNAP-mGluR3 [2] = biological target: T1, SNAP-mGluR3; assay: GIRK current, whole-cell patch clamp; format: cell-based
In short: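 Cells grown in DMEM with 10% FBS at 37 °C/5% CO2, seeded on poly-L-lysine-coated glass coverslips, and co-transfected (Lipofectamine 2000) with receptor, GIRK1-F137S homotetramer and tdTomato. Medium was switched at 6 h to 5 µM LY341495. Whole-cell voltage clamp at −60 mV 24–36 h post-transfection. Log EC50 of point mutants versus WT compared by extra sum-of-squares F-test.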

T1 sequence (P31422 23-879): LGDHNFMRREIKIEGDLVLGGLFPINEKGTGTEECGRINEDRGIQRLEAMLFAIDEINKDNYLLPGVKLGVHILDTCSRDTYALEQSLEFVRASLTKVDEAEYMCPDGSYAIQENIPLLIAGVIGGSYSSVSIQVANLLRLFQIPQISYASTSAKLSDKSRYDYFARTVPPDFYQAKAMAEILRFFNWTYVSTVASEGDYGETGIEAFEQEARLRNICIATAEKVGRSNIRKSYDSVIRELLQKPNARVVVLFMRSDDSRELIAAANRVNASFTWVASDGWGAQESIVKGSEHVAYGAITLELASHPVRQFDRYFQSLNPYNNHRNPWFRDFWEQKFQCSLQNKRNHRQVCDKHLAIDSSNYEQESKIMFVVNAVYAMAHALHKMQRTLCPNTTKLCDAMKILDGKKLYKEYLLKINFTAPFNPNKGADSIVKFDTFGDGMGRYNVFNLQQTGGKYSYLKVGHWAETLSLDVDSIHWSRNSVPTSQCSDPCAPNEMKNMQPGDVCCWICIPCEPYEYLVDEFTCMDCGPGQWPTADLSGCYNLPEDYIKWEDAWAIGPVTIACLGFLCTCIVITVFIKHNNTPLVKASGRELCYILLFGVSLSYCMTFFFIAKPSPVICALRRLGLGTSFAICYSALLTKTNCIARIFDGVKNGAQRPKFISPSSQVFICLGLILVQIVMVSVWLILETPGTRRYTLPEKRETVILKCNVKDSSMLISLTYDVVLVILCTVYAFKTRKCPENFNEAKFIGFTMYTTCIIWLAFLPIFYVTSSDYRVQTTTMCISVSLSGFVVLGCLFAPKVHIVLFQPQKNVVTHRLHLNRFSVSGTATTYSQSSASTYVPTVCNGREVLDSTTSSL

Row | Structure (SMILES) | EC50 (SNAP-mGluR3 [1]; orthosteric agonist) | also measured
1 | N[C@H](C(=O)O)C1[C@@H](C(=O)O)[C@@H]1C(=O)O (stereo partly shown) [DCG-IV] |  | EC50 (SNAP-mGluR3 [1]; orthosteric partial agonist): All three agonists produced dose-dependent, reversible GIRK currents
2 | N[C@@]1(C(=O)O)CO[C@H]2[C@H](C(=O)O)[C@H]21 [LY379268] | All three agonists produced dose-dependent, reversible GIRK currents | 
3 | COc1ccc(C(=O)O)cc1OC[C@H](C)COc1ccc(C(=O)CC(C)(C)C)c(O)c1C [VU6023326, (R)−3-(3-(4-(3,3-dimethylbutanoyl)−3-hydroxy-2-methylphenoxy)−2-methyl-propoxy)−4-methoxybenzoic acid] |  | EC50 (SNAP-mGluR3 [2]): 7.94 nM
4 | N[C@@H](CCC(=O)O)C(=O)O [glutamate] | All three agonists produced dose-dependent, reversible GIRK currents | 
